{
  "source": "ChEMBL document CHEMBL3352770",
  "about": "“Click chemistry inspired synthesis and bioevaluation of novel triazolyl derivatives of osthol as potent cytotoxic agents” (Eur J Med Chem, 2014)",
  "key": {"[1]": {"test_system": "COLO 205", "assay": "Cytotoxicity against human COLO205 cells after 24 hrs by MTT assay", "format": "functional, cell-based", "conditions": "COLO 205, 24 h", "summary_of_the_method": "(§1)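 Cells kept in DMEM with 10% foetal calf serum, penicillin and streptomycin, at 37 °C under 5% CO2. For assays serum lowered to 3%. Cells treated with test material at 0.04–60 µM for 24 h, then MTT (250 µg/mL) for 3 h. Formazan OD read at 570 nm. IC50 by non-linear regression, mean of triplicates. BEZ-235 as positive control.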"}, "[2]": {"assay": "Cytotoxicity against human HCT116 cells after 24 hrs by MTT assay", "format": "functional, cell-based", "conditions": "HCT-116, 24 h", "summary_of_the_method": "as §1"}, "[3]": {"test_system": "T47D", "assay": "Cytotoxicity against human T47D cells after 24 hrs by MTT assay", "format": "functional, cell-based", "summary_of_the_method": "as §1"}, "[4]": {"assay": "Cytotoxicity against human NCI-H322 cells after 24 hrs by MTT assay", "format": "functional, cell-based", "conditions": "NCI-H322, 24 h", "summary_of_the_method": "as §1"}, "[5]": {"test_system": "A549", "assay": "Cytotoxicity against human A549 cells after 24 hrs by MTT assay", "format": "functional, cell-based", "conditions": "A549, 24 h", "summary_of_the_method": "as §1"}, "[6]": {"assay": "Cytotoxicity against human PC3 cells after 24 hrs by MTT assay", "format": "functional, cell-based", "conditions": "PC-3, 24 h", "summary_of_the_method": "as §1"}, "[7]": {"test_system": "A-431", "assay": "Cytotoxicity against human A431 cells after 24 hrs by MTT assay", "format": "functional, cell-based", "conditions": "A-431, 24 h", "summary_of_the_method": "as §1"}, "[8]": {"test_system": "COLO 205", "assay": "Induction of apoptosis in human COLO205 cells assessed as accumulation at subG1 phase at 1 uM after 48 hrs by propidium iodide staining based flow cytometry (reference value: 12%)", "format": "functional"}, "[9]": {"test_system": "COLO 205", "assay": "Induction of cell cycle arrest in human COLO205 cells assessed as accumulation at G1 phase at 1 uM after 48 hrs by propidium iodide staining based flow cytometry (reference value: 45.7%)", "format": "functional"}, "[10]": {"test_system": "COLO 205", "assay": "Induction of cell cycle arrest in human COLO205 cells assessed as accumulation at S phase at 1 uM after 48 hrs by propidium iodide staining based flow cytometry (reference value: 13.8%)", "format": "functional"}, "[11]": {"test_system": "COLO 205", "assay": "Induction of cell cycle arrest in human COLO205 cells assessed as accumulation at G2 phase at 1 uM after 48 hrs by propidium iodide staining based flow cytometry (reference value: 13.2%)", "format": "functional"}, "[12]": {"test_system": "COLO 205", "assay": "Induction of apoptosis in human COLO205 cells assessed as accumulation at subG1 phase at 5 uM after 48 hrs by propidium iodide staining based flow cytometry (reference value: 12%)", "format": "functional", "summary_of_the_method": "(§2)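 Colo-205 seeded at 5 × 10⁵ cells/ml in 6-well plates and grown 24 h. Treated at 1, 5, 10 and 25 µM for 48 h. Harvested, washed in PBS, fixed in 70% ethanol overnight at −20 °C. Stained 30 min in the dark with PI, EDTA, RNase and Triton X-100 in PBS. DNA content by flow cytometry, sub-G1 taken as apoptotic. Untreated/DMSO negative control; camptothecin 1 µM positive control; two experiments.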"}, "[13]": {"test_system": "COLO 205", "assay": "Induction of cell cycle arrest in human COLO205 cells assessed as accumulation at G1 phase at 5 uM after 48 hrs by propidium iodide staining based flow cytometry (reference value: 45.7%)", "format": "functional", "summary_of_the_method": "as §2"}, "[14]": {"test_system": "COLO 205", "assay": "Induction of cell cycle arrest in human COLO205 cells assessed as accumulation at S phase at 5 uM after 48 hrs by propidium iodide staining based flow cytometry (reference value: 13.8%)", "format": "functional", "summary_of_the_method": "as §2"}, "[15]": {"test_system": "COLO 205", "assay": "Induction of cell cycle arrest in human COLO205 cells assessed as accumulation at G2 phase at 5 uM after 48 hrs by propidium iodide staining based flow cytometry (reference value: 13.2%)", "format": "functional", "summary_of_the_method": "as §2"}, "[16]": {"test_system": "COLO 205", "assay": "Induction of apoptosis in human COLO205 cells assessed as accumulation at subG1 phase at 10 uM after 48 hrs by propidium iodide staining based flow cytometry (reference value: 12%)", "format": "functional", "summary_of_the_method": "as §2"}, "[17]": {"test_system": "COLO 205", "assay": "Induction of cell cycle arrest in human COLO205 cells assessed as accumulation at G1 phase at 10 uM after 48 hrs by propidium iodide staining based flow cytometry (reference value: 45.7%)", "format": "functional", "summary_of_the_method": "as §2"}, "[18]": {"test_system": "COLO 205", "assay": "Induction of cell cycle arrest in human COLO205 cells assessed as accumulation at S phase at 10 uM after 48 hrs by propidium iodide staining based flow cytometry (reference value: 13.8%)", "format": "functional", "summary_of_the_method": "as §2"}, "[19]": {"test_system": "COLO 205", "assay": "Induction of cell cycle arrest in human COLO205 cells assessed as accumulation at G2 phase at 10 uM after 48 hrs by propidium iodide staining based flow cytometry (reference value: 13.2%)", "format": "functional", "summary_of_the_method": "as §2"}, "[20]": {"test_system": "COLO 205", "assay": "Induction of apoptosis in human COLO205 cells assessed as accumulation at subG1 phase at 25 uM after 48 hrs by propidium iodide staining based flow cytometry (reference value: 12%)", "format": "functional", "summary_of_the_method": "as §2"}, "[21]": {"test_system": "COLO 205", "assay": "Induction of cell cycle arrest in human COLO205 cells assessed as accumulation at G1 phase at 25 uM after 48 hrs by propidium iodide staining based flow cytometry (reference value: 45.7%)", "format": "functional", "summary_of_the_method": "as §2"}, "[22]": {"test_system": "COLO 205", "assay": "Induction of cell cycle arrest in human COLO205 cells assessed as accumulation at S phase at 25 uM after 48 hrs by propidium iodide staining based flow cytometry (reference value: 13.8%)", "format": "functional", "summary_of_the_method": "as §2"}, "[23]": {"test_system": "COLO 205", "assay": "Induction of cell cycle arrest in human COLO205 cells assessed as accumulation at G2 phase at 25 uM after 48 hrs by propidium iodide staining based flow cytometry (reference value: 13.2%)", "format": "functional", "summary_of_the_method": "as §2"}, "[24]": {"test_system": "COLO 205", "assay": "Induction of mitochondrial membrane potential loss in human COLO205 cells at 1 uM after 48 hrs by Rh-123 staining based flow cytometry (reference value: 12.4%)", "format": "functional"}, "[25]": {"test_system": "COLO 205", "assay": "Induction of mitochondrial membrane potential loss in human COLO205 cells at 5 uM after 48 hrs by Rh-123 staining based flow cytometry (reference value: 12.4%)", "format": "functional"}, "[26]": {"test_system": "COLO 205", "assay": "Induction of mitochondrial membrane potential loss in human COLO205 cells at 10 uM after 48 hrs by Rh-123 staining based flow cytometry (reference value: 12.4%)", "format": "functional"}, "[27]": {"test_system": "COLO 205", "assay": "Induction of mitochondrial membrane potential loss in human COLO205 cells at 25 uM after 48 hrs by Rh-123 staining based flow cytometry (reference value: 12.4%)", "format": "functional"}, "[28]": {"test_system": "COLO 205", "assay": "Induction of apoptosis in human COLO205 cells assessed as accumulation at subG1 phase after 48 hrs by propidium iodide staining based flow cytometry", "format": "functional, cell-based", "summary_of_the_method": "as §2"}},
  "data": [
    {"compound": "COc1ccc(/C=C\\C(=O)O)c(OCc2cn(-c3ccc(CC#N)cc3)nn2)c1CC=C(C)C", "values": [
      {"measurement": "IC50", "setting": "[1]", "result": 1.3, "unit": "µM"},
      {"measurement": "IC50", "setting": "[2]", "result": 4.9, "unit": "µM"},
      {"measurement": "IC50", "setting": "[3]", "result": 3.6, "unit": "µM"},
      {"measurement": "IC50", "setting": "[4]", "result": 41, "unit": "µM"},
      {"measurement": "IC50", "setting": "[5]", "result": 35.2, "unit": "µM"},
      {"measurement": "IC50", "setting": "[6]", "result": 26.4, "unit": "µM"},
      {"measurement": "IC50", "setting": "[7]", "result": 7.2, "unit": "µM"},
      {"measurement": "Activity", "setting": "[8]", "result": 12.5, "unit": "%"},
      {"measurement": "Activity", "setting": "[9]", "result": 46.4, "unit": "%"},
      {"measurement": "Activity", "setting": "[10]", "result": 13.9, "unit": "%"},
      {"measurement": "Activity", "setting": "[11]", "result": 12.9, "unit": "%"},
      {"measurement": "Activity", "setting": "[12]", "result": 15.2, "unit": "%"},
      {"measurement": "Activity", "setting": "[13]", "result": 46.8, "unit": "%"},
      {"measurement": "Activity", "setting": "[14]", "result": 16.1, "unit": "%"},
      {"measurement": "Activity", "setting": "[15]", "result": 11.5, "unit": "%"},
      {"measurement": "Activity", "setting": "[16]", "result": 15.7, "unit": "%"},
      {"measurement": "Activity", "setting": "[17]", "result": 45, "unit": "%"},
      {"measurement": "Activity", "setting": "[18]", "result": 14.7, "unit": "%"},
      {"measurement": "Activity", "setting": "[19]", "result": 11.2, "unit": "%"},
      {"measurement": "Activity", "setting": "[20]", "result": 24.1, "unit": "%"},
      {"measurement": "Activity", "setting": "[21]", "result": 38.5, "unit": "%"},
      {"measurement": "Activity", "setting": "[22]", "result": 13.2, "unit": "%"},
      {"measurement": "Activity", "setting": "[23]", "result": 10.4, "unit": "%"},
      {"measurement": "Activity", "setting": "[24]", "result": 24.4, "unit": "%"},
      {"measurement": "Activity", "setting": "[25]", "result": 26.9, "unit": "%"},
      {"measurement": "Activity", "setting": "[26]", "result": 29.7, "unit": "%"},
      {"measurement": "Activity", "setting": "[27]", "result": 29.9, "unit": "%"},
      {"measurement": "Activity", "setting": "[28]", "result": "Dose-dependent effect"}
    ]}
  ]
}
